Values after ≈ are worked out from the molar mass of the structure shown.
Key:
Hepatitis C virus = experiment: Antiviral activity against HCV genotype 1b infected in Huh5-2 cells assessed as inhibition of viral replication after 4 days by luciferase reporter gene assay; type: functional, organism-based, Hepacivirus hominis, Huh-5-2; conditions: for EC50: Hepatitis C virus, genotype 1b, Huh-5-2, 96 h
How it was run: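 Huh 5-2 cells carrying the HCV subgenomic luciferase replicon were seeded at 5 × 10³/well with compound and incubated 4 days at 37 °C. Medium was removed and luciferase activity quantified. EC50 is the minimum concentration reducing replicon-driven luciferase signal by 50%.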

[1] = Cytotoxicity against MDBK cells assessed as growth inhibition after 3 days by MTS assay; type: cell-based, Bos taurus; conditions: cattle
How it was run: (§1)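 MDBK or Huh 5-2 cells were seeded at 5 × 10³/well in MEM-FCS, with serial compound dilutions added 24 h later. Cells proliferated 3 days at 37 °C, then metabolic activity was read by MTS/PMS. CC50 is the concentration inhibiting proliferation of exponentially growing cells by 50%, by linear interpolation.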

[2] = Antiviral activity against BVDV NADL infected in MDBK cells assessed as inhibition of virus-induced cytopathic effect formation after 5 days by MTS assay; type: functional, cell-based, Bovine viral diarrhea virus 1-NADL; conditions: Bovine viral diarrhea virus isolates and strains, 120 h
How it was run: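 MDBK cells were seeded at 5 × 10³/well in MEM-FCS and held 24 h at 37 °C, 5% CO₂. Medium was replaced with 5-fold serial compound dilutions, then BVDV inoculum was added at MOI 2. CPE was read by MTS as OD at 490 nm. EC50 is the concentration giving 50% protection against virus-induced CPE, by linear interpolation.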

[3] = Cytotoxicity against human Huh5-2 cells assessed as growth inhibition after 3 days by MTS assay; type: cell-based, Huh-5-2; how it was run: as §1
[4] = Selectivity index, ratio of CC50 for Huh5-2 cells to EC50 for HCV genotype 1b infected in Huh5-2 cells; parameters: species or system Huh-5-2
How it was run: (§2)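 Selectivity index is the ratio of CC50 from the 3-day MTS/PMS proliferation assay to EC50 in the same cell line. For Huh 5-2 the EC50 is from the luciferase replicon assay; for MDBK it is from the MTS CPE assay.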

[5] = Selectivity index, ratio of CC50 for MDBK cells to EC50 for BVDV NADL infected in MDBK cells; how it was run: as §2

Row | Structure (SMILES) | EC50 (Hepatitis C virus) [µg/mL] | CC50 at 72 h [1] [µg/mL] | EC50 [2] [µg/mL] | CC50 at 72 h [3] [µg/mL] | Ratio CC50/EC50 [4] | Ratio CC50/EC50 [5] | inhibition (INH) (Hepatitis C virus) [%]
1 | COc1ccccc1-c1nc2ccc(-c3ccsc3)nn2c1-c1cccc(-c2ccc(O)cc2)c1 | 2.4 (≈ 5.05 µM) | > 100 | > 100 | 22.1 (≈ 46.5 µM) | 9.2 |  | 
2 | Fc1ccc(-c2nc3ccc(-c4ccccc4)cn3c2-c2ccc(-c3ccccc3)cc2)cc1 | 4.5 (≈ 10.2 µM) | 30 (≈ 68.1 µM) | > 30 | 11.4 (≈ 25.9 µM) | 2.5 |  | 
3 | Fc1ccc(-c2nc3ccc(-c4ccsc4)cn3c2-c2cccc(-c3ccccc3)c2)cc1 | > 112 | > 33 | 0.74 (≈ 1.66 µM) | > 112 | >1 | >45 | 
4 | CN1CCN(c2cccc(-c3c(-c4ccc(F)cc4)nc4ccccn34)c2)CC1 | 21.8 (≈ 56.4 µM) |  |  | 60.1 (≈ 156 µM) | 2.8 |  | 
5 | Fc1ccc(-c2nc3ccc(N4CCOCC4)nn3c2-c2ccc(-c3ccccc3)cc2)cc1 |  | > 50 | > 50 | 33.3 (≈ 73.9 µM) |  | >1 | 
6 | Fc1ccc(-c2nc3ccccn3c2-c2cccc(-c3ccoc3)c2)cc1 | 19.2 (≈ 54.2 µM) | 5.6 (≈ 15.8 µM) | 1.7 (≈ 4.8 µM) | 66.2 (≈ 187 µM) | 3.4 | 3.2 | 
7 | CC(C)(C)c1nc2ccc(-c3ccsc3)nn2c1-c1cccc(-c2ccc(O)cc2)c1 | 5 (≈ 11.7 µM) | > 100 | 14.2 (≈ 33.4 µM) | 15 (≈ 35.2 µM) | 3 | >7.1 | 
8 | COc1ccccc1-c1nc2ccc(-c3ccsc3)nn2c1-c1cccc(-c2ccccc2O)c1 | 4.8 (≈ 10.1 µM) | 16.2 (≈ 34.1 µM) | 1.36 (≈ 2.86 µM) | > 205 | >43 | 12 | 60
9 | COc1ccccc1-c1cccc(-c2c(-c3ccc(F)cc3)nc3ccccn23)c1 | 10.7 (≈ 27.1 µM) | 8.5 (≈ 21.5 µM) | 2.7 (≈ 6.84 µM) | 29.7 (≈ 75.3 µM) | 2.8 | 3.2 | 
10 | Fc1ccc(-c2nc3ccccn3c2-c2cccc(-c3cc4ccccc4o3)c2)cc1 | 28 (≈ 69.2 µM) |  |  | 54.9 (≈ 136 µM) | 2 |  | 
11 | COc1ccccc1-c1nc2ccccn2c1-c1cccc(-c2ccccc2O)c1 | 48.9 (≈ 125 µM) | 14.4 (≈ 36.7 µM) | 7.55 (≈ 19.2 µM) | 95.8 (≈ 244 µM) | 2 | 1.9 | 
12 | Fc1ccc(-c2nc3ccccn3c2-c2cccc(-c3ccsc3)c2)cc1 | 11.1 (≈ 30 µM) | 7 (≈ 18.9 µM) | 2.3 (≈ 6.21 µM) | 56.7 (≈ 153 µM) | 5.1 | 3 | 
13 | COc1ccccc1-c1nc2ccc(-c3ccsc3)nn2c1-c1cccc(-c2cccc(O)c2)c1 | 3.8 (≈ 7.99 µM) | > 100 | > 100 | 78.5 (≈ 165 µM) | 20.8 |  | 
14 | Fc1ccc(-c2nc3ccc(N4CCOCC4)cn3c2-c2ccc(-c3ccccc3)cc2)cc1 | 6.7 (≈ 14.9 µM) | > 50 | > 50 | 15.6 (≈ 34.7 µM) | 2.3 | >1 | 
15 | Fc1ccc(-c2nc3ccc(N4CCOCC4)nn3c2-c2cccc(-c3ccccc3)c2)cc1 |  | 12 (≈ 26.6 µM) | 4 (≈ 8.88 µM) | 11.1 (≈ 24.6 µM) |  | 3 | 
16 | Fc1ccc(-c2nc3ccccn3c2-c2cccc(-c3ccccc3)c2)cc1 | 34.9 (≈ 95.8 µM) |  |  | 60.4 (≈ 166 µM) | 1.7 |  | 
17 | COc1ccccc1-c1nc2ccc(-c3ccsc3)nn2c1-c1cccc(-c2ccccc2)c1 | 14.7 (≈ 32 µM) | 10.4 (≈ 22.6 µM) | 3.4 (≈ 7.4 µM) | 97.4 (≈ 212 µM) | 6.6 | 3.1 | 
18 | CC(C)(C)c1nc2ccc(-c3ccsc3)nn2c1-c1cccc(-c2ccoc2)c1 | 8.7 (≈ 21.8 µM) | 4.5 (≈ 11.3 µM) | 1.7 (≈ 4.26 µM) | 55.1 (≈ 138 µM) | 6.3 | 2.7 | 
19 | Fc1ccc(-c2nc3ccccn3c2-c2ccc(-c3ccccc3)cc2)cc1 | 2.64 (≈ 7.24 µM) |  |  | 36 (≈ 98.8 µM) |  |  | 
20 | Fc1ccc(-c2nc3ccccn3c2-c2cccc(-c3ccco3)c2)cc1 | 12.8 (≈ 36.1 µM) |  |  | 24.7 (≈ 69.7 µM) | 1.9 |  | 
